Assay outcomes as filed in PubChem BioAssay.
OX1R antag-1 = OX1R (human) antagonism; inhibition, % at 6.6 µM; 330,000 tested, 1.8% active; O43613; AID 485270; OX1R-expressing cells, FRET antagonist read-out; in the data active = inhibition mostly above about 38%, no sharp cut-off; inactive = mostly below about 40%
GPR7 antagonist = blocks human GPR7 receptor signaling. P48145. GPR7-expressing cells, fluorescence antagonist assay. 290,000 tested, 1.1% active. inhibition, % at 4.4 µM; in the data active = inhibition above about 16%, passing the limit was not always enough;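 also: cells stimulated with the agonist NPW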
Target sequence (P48145 whole entry, looked up): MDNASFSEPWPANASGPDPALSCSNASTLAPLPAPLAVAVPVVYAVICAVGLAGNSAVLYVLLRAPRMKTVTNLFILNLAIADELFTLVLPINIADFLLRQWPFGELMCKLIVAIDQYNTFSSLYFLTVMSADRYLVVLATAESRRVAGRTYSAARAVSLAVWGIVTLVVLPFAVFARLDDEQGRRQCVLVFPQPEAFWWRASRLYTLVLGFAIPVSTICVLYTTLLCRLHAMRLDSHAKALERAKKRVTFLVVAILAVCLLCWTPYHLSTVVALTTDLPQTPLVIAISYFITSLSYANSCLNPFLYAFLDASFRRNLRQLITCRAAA
TAAR1 antagonist = antagonists of human TAAR1; AID 624466; 360,000 tested, 1.5% active; CHO RD-HGA16 TAAR1, Fluo-8 calcium fluorescence, antagonist; inhibition, % at 3 µM; Q96RJ0;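 active = inhibition above a per-plate cutoff, the mean inhibition of test compounds on that plate plus 3 SD, cut at about 49% in these data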
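Test system: CHO RD-HGA16 cells bearing hTAAR1 | Reagent: β-PEA, EC80 | Compound dosing: 3 µM, single point | Schedule: Dye loading 75 min at 37 °C, then 30 min room temperature | Signal: Calcium fluorescence with Fluo-8 | Evaluation: Percent inhibition of PEA-evoked calcium signal, max/basal emission ratio | Control set: DMSO-only wells and EC80 β-PEA-stimulated wells | Repeats: Singlicate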
OX1R antag-2 = blocks the human orexin 1 receptor; CHO/OX1R cells, Fluo-8 calcium fluorescence, orexin A; 330,000 tested, 0.43% active; inhibition, % at 5 µM; AID 434989;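 active = inhibition above its plate's threshold, mean inhibition of all tested compounds on the plate plus 3 SD, cut at about 37% in these data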
CHO parental Ca = signal in parental CHO cells, OX1R antagonist counter-screen | parental CHO-K1, ATP-induced calcium, Fluo-8 fluorescence | inhibition, % at 5.6 µM | 330,000 tested, 0.63% active;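 active = inhibition above that plate's mean sample inhibition plus 3 SD, cut at about 26% in these data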
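Material – parental CHO cells · Reagent – ATP stimulus · Compound – single nominal dose of 5.6 µM per compound · Detection – Fluo-8 fluorescence · Read-out basis – percent inhibition of calcium signal · Controls – ATP-challenged DMSO wells low, unchallenged DMSO wells high · Repeats – no replicates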
TAAR1 ag = human TAAR1 agonism | Q96RJ0 | CHO RD-HGA16 TAAR1, Fluo-8 calcium fluorescence; vehicle wells 0%, saturating PEA agonist 100% | activation, % at 3 µM | 360,000 tested, 0.99% active;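 active = activation above the mean activation of all test compounds in the run plus 3 SD, cut at about 38% in these data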
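System: CHO-derived RD-HGA16 cells with stable Gα16 and human TAAR1 / Times: 17-24 h plating, Fluo-8 75 min 37 °C, 30 min RT / Technique: calcium-sensitive Fluo-8 signal, excitation 470-495, emission 515-575 nm / Measure: % activation relative to PEA EC100 response / Benchmarks: DMSO and PEA EC100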
Of the large screens only hits and unclear results are named; the others gave an inactive call. Only some compounds are listed: those with a hit (about 4.5% of all), similar ones and a draw of the others.

CNc1cc(Cl)c2nonc2c1[N+](=O)[O-]	GPR7 antagonist 51 (no result: OX1R antag-1, OX1R antag-2, CHO parental Ca)
CN1CCN(c2c(F)cc([N+](=O)[O-])c(N)c2Br)CC1	OX1R antag-1 52
O=[N+]([O-])c1ccc(O)c([N+](=O)[O-])c1	OX1R antag-1 69 (no result: GPR7 antagonist)
CCOc1cc2c(cc1OCC)-n1cccc1C(c1c(O)cccc1OC)NC2 (stereo not given)	none
O=C(N/N=C\C1C(=O)NC(=S)N(c2ccccc2)C1=O)c1ccc(O)cc1 (stereo not given)	OX1R antag-1 46
O=C(N/N=C/c1c(O)n(-c2ccccc2)c(=S)[nH]c1=O)c1ccccc1	none
CC1(C)C[C@H]2C=C(C=O)[C@]3(C=O)C[C@]3(C)[C@H]2C1	OX1R antag-2 40, CHO parental Ca 69
C=CCNC(=S)Nc1ccc(OC(=O)Nc2ccc(Cl)c(Cl)c2)cc1	GPR7 antagonist 39 (no result: OX1R antag-1, OX1R antag-2, CHO parental Ca)
CC(C)=CCc1c(O)cc2c(c1O)C(=O)CC(c1ccc(O)cc1)O2 (stereo not given)	TAAR1 ag 42 (no result: GPR7 antagonist)
CN1/C(=C\C=Nc2ccccc2)C(C)(C)c2ccccc21	none
O=C(NCCN1CCC2(CC1)C(=O)NCN2c1cccc(F)c1)c1ccc2ccccc2c1	TAAR1 antagonist 106, TAAR1 ag 83 (no result: OX1R antag-1, GPR7 antagonist, OX1R antag-2, CHO parental Ca)
Cc1ccc(OCC(=O)N2CCN(C3CCC(c4ccccc4)CC3)CC2)cc1 (stereo not given)	none
CC(=O)C1=C(C)OC2=C(C(=O)CCC2)[C@@]12C(=O)N(C)c1ccccc12	none (no result: OX1R antag-1, GPR7 antagonist, OX1R antag-2, CHO parental Ca)
CCC1(c2ccc(N)cc2)CCC(=O)NC1=O (stereo not given)	none (no result: GPR7 antagonist)
FC(F)(F)c1cccc(C2NCc3ccccc3-n3cccc32)c1 (stereo not given)	none
COC(=O)C1=C(c2ccc(-c3ccccc3)c(F)c2)C[C@@H]2CC[C@H]1N2C(=O)N1CCOCC1	none (no result: GPR7 antagonist)
O=C(O)CCC(=O)NCCC1=c2ccccc2=N/C1=C\c1c(O)n(Cc2ccc(F)cc2)c(=S)[nH]c1=O	none
C[C@]12CCC(=O)C[C@H]1CC[C@@H]1[C@@H]2CC[C@]2(C)[C@@H](O)CC[C@@H]12	none (no result: GPR7 antagonist, TAAR1 antagonist, TAAR1 ag)
COc1cc(C2c3cc4c(cc3CC3COC(=O)C32)OCO4)cc(OC)c1OC (stereo not given)	none (no result: GPR7 antagonist)
Cc1ccc(C(=O)N[C@@H](C)CN2C3=NC[C@H](Cc4ccccc4)N3C[C@H]2Cc2ccc(O)cc2)cc1Br	OX1R antag-2 47, CHO parental Ca 42 (no result: GPR7 antagonist, TAAR1 antagonist, TAAR1 ag)
N#CCCC#N	none (no result: OX1R antag-1, GPR7 antagonist, OX1R antag-2, CHO parental Ca)
O=C1c2cccc3cccc(c23)C(=O)N1/N=C/c1c(O)n(-c2ccccc2)c(=O)[nH]c1=O	OX1R antag-1 61
CCN1/C(=C/C=C/C2=[N+](CC)c3ccccc3C2(C)C)C(C)(C)c2ccccc21	TAAR1 antagonist 106, TAAR1 ag 263 (no result: OX1R antag-1, GPR7 antagonist, OX1R antag-2, CHO parental Ca)
CCN(CC)c1ccc(CNCCc2ccccc2F)cc1	TAAR1 ag 40
CCOC(=O)c1cc2c(cn1)[nH]c1ccccc12	OX1R antag-1 64
O=[N+]([O-])c1ccc(Cl)c([N+](=O)[O-])c1	OX1R antag-1 48 (no result: GPR7 antagonist)
CCCCCSc1cc(OC)c(CCN)cc1OC	TAAR1 ag 41
COc1cc(C2c3cc4c(c(O)c3CC3COC(=O)C32)OCO4)cc(OC)c1OC (stereo not given)	TAAR1 antagonist 50 (no result: OX1R antag-1, GPR7 antagonist, OX1R antag-2, CHO parental Ca)
Cn1cc(C(=O)OCC(=O)NC2(C#N)CCCC2)c2ccccc21	none (no result: GPR7 antagonist)
CCOC(=O)c1ccccc1N	none (no result: GPR7 antagonist)
Cc1cc(OCC(=O)N2CCC(C(N)=O)CC2)c2c3c(c(=O)oc2c1)CCCC3	none
O=c1c2ccccc2[se]n1-c1ccccc1	CHO parental Ca 47, TAAR1 ag 41
Cc1ccc2c(c1)N(C(=O)CCC(=O)N1CCC3(CC1)OCCO3)CCO2	none
NC(=O)c1ccc(N=Nc2c(O)[nH]c(=O)[nH]c2=O)cc1	none (no result: TAAR1 antagonist, TAAR1 ag)
COc1ccc(-n2nnnc2C(CCSC)N2CCC3(CC2)C(=O)NCN3c2ccccc2)cc1 (stereo not given)	TAAR1 antagonist 51 (no result: OX1R antag-1, GPR7 antagonist, OX1R antag-2, CHO parental Ca)
O=c1[nH]c(O)c(N=Nc2ccc(SC(F)F)cc2)c(=O)[nH]1	OX1R antag-1 42
O=C1NCN(c2ccccc2)C12CCN(C(c1nnnn1C1CCCC1)C1CC1)CC2 (stereo not given)	none (no result: OX1R antag-1, GPR7 antagonist, OX1R antag-2, CHO parental Ca)
COc1ccc(-n2nnnc2C(CCc2ccccc2)N2CCC3(CC2)C(=O)NCN3c2ccccc2)cc1 (stereo not given)	none (no result: OX1R antag-1, GPR7 antagonist, OX1R antag-2, CHO parental Ca)
